Laboratory results from ChEMBL document CHEMBL4138085, “Design, synthesis and antimicrobial evaluation of novel benzimidazole-incorporated sulfonamide analogues” (Eur J Med Chem, 2017).
≈ marks a conversion by molar mass, not a printed value.

Experiments:
Pichia norvegensis = test: Antifungal activity against Candida mycoderma after 24 hrs by NCCLS two fold broth microdilution method; type: functional
Pseudomonas aeruginosa = test: Antibacterial activity against Pseudomonas aeruginosa ATCC 27853 after 24 hrs by NCCLS two fold broth microdilution method; type: functional; details: ATCC 27853, 24 h
Summary of the method: (§1)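 Two-fold serial broth microdilution in 96-well plates following NCCLS. Plates were inoculated and incubated at 37 °C for 24 h, with growth read visually and spectrophotometrically. MIC was taken as the lowest concentration giving complete growth inhibition. Run in triplicate, with a DMSO-plus-inoculum solvent control.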

Candida albicans = test: Antifungal activity against Candida albicans ATCC 76615 after 24 hrs by NCCLS two fold broth microdilution method; type: functional; details: ATCC 76615, 24 h
Summary of the method: (§2)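 Two-fold serial microdilution following NCCLS. A spore suspension in sterile distilled water was prepared from one-day-old cultures grown on Sabouraud agar and adjusted to a final 1–5 × 10^3 spores/mL. DMSO stocks were diluted in RPMI 1640 to eleven concentrations (0.5–512 µg/mL), inoculated and held at 35 °C for 24 h. Growth was read visually and spectrophotometrically, MIC was the lowest concentration with complete inhibition, and runs were in triplicate.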

Bacillus subtilis = test: Antibacterial activity against Bacillus subtilis ATCC 21216 after 24 hrs by NCCLS two fold broth microdilution method; type: functional; details: ATCC 21216, 24 h
Summary of the method: as §1, with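 “NCCLS. Compounds were dissolved in DMSO as stocks, then diluted in Mueller–Hinton broth to final concentrations of 0.5–512 µg/mL.” for “NCCLS.”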

Micrococcus luteus = test: Antibacterial activity against Micrococcus luteus ATCC 4698 after 24 hrs by NCCLS two fold broth microdilution method; type: functional; details: NCTC 2665, 24 h
Summary of the method: as §1, with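 “NCCLS. Compounds were dissolved in DMSO as stocks, then diluted in Mueller–Hinton broth to final concentrations of 0.5–512 µg/mL.” for “NCCLS.”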

Staphylococcus aureus [1] = test: Antibacterial activity against methicillin-resistant Staphylococcus aureus N315 after 24 hrs by NCCLS two fold broth microdilution method; type: functional; details: N315, 24 h
Summary of the method: (§3)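 Two-fold serial broth microdilution per NCCLS. Chloromycin and norfloxacin as reference drugs; DMSO with inoculum, no drug, as solvent control. Incubation 37 °C for 24 h. Growth read visually and spectrophotometrically. MIC is the lowest concentration completely inhibiting growth; triplicate.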

Salmonella typhi = test: Antibacterial activity against Bacillus typhi after 24 hrs by NCCLS two fold broth microdilution method; type: functional, Salmonella enterica subsp. enterica serovar Typhi; details: Salmonella enterica
Summary of the method: as §3, with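 “NCCLS. DMSO stocks diluted in Mueller–Hinton broth to 512, 256, 128, 64, 32, 16, 8, 4, 2, 1, 0.5 µg/mL.” for “NCCLS.”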

Escherichia coli = test: Antibacterial activity against Escherichia coli ATCC 8099 after 24 hrs by NCCLS two fold broth microdilution method; type: functional; details: ATCC 8099, 24 h; summary of the method: as §1
Staphylococcus aureus [2] = test: Antibacterial activity against Staphylococcus aureus ATCC 25923 after 24 hrs by NCCLS two fold broth microdilution method; type: functional; details: ATCC 25923, 24 h
Summary of the method: as §1, with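 “NCCLS. Compounds were dissolved in DMSO as stocks, then diluted in Mueller–Hinton broth to final concentrations of 0.5–512 µg/mL.” for “NCCLS.”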

Aspergillus flavus [3] = test: Antifungal activity against Aspergillus flavus after 24 hrs by NCCLS two fold broth microdilution method; type: functional; summary of the method: as §2
Saccharomyces cerevisiae = test: Antifungal activity against Saccharomyces cerevisiae after 24 hrs by NCCLS two fold broth microdilution method; type: functional; summary of the method: as §2
Cyberlindnera jadinii = test: Antifungal activity against Candida utilis after 24 hrs by NCCLS two fold broth microdilution method; type: functional; details: Williopsis jadinii; summary of the method: as §2
Bacillus = test: Antibacterial activity against Bacillus proteus ATCC 13315 after 24 hrs by NCCLS two fold broth microdilution method; type: functional; details: ATCC 13315, 24 h
Summary of the method: as §1, with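 “NCCLS. Compounds were dissolved in DMSO as stocks, then diluted in Mueller–Hinton broth to final concentrations of 0.5–512 µg/mL.” for “NCCLS.”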

Aspergillus flavus [4] = test: Potency index, ratio of Fluconazole MIC to compound MIC for Aspergillus flavus; type: functional

SMILES	MIC (Pichia norvegensis) [µg/mL]	MIC (Pseudomonas aeruginosa) [µg/mL]	MIC (Candida albicans) [µg/mL]	MIC (Bacillus subtilis) [µg/mL]	MIC (Micrococcus luteus) [µg/mL]	MIC (Staphylococcus aureus [1]) [µg/mL]	MIC (Salmonella typhi) [µg/mL]	MIC (Escherichia coli) [µg/mL]	MIC (Staphylococcus aureus [2]) [µg/mL]	MIC (Aspergillus flavus [3]) [µg/mL]	MIC (Saccharomyces cerevisiae) [µg/mL]	MIC (Cyberlindnera jadinii) [µg/mL]	MIC (Bacillus) [µg/mL]	Ratio (Aspergillus flavus [4])
CC(=O)Nc1ccc(S(=O)(=O)Cc2nc3ccccc3n2CCCCCn2c3ccccc3c3ccccc32)cc1	32 (≈ 56.7 µM)	16 (≈ 28.3 µM)	512 (≈ 907 µM)	512 (≈ 907 µM)	128 (≈ 227 µM)	512 (≈ 907 µM)	64 (≈ 113 µM)	512 (≈ 907 µM)	256 (≈ 453 µM)	128 (≈ 227 µM)	32 (≈ 56.7 µM)	512 (≈ 907 µM)	512 (≈ 907 µM)	
CC(=O)Nc1ccc(S(=O)(=O)Cc2nc3ccccc3n2Cc2cccc(Cl)c2)cc1	256 (≈ 564 µM)	256 (≈ 564 µM)	512 (≈ 1130 µM)	128 (≈ 282 µM)	64 (≈ 141 µM)	128 (≈ 282 µM)	128 (≈ 282 µM)	64 (≈ 141 µM)	32 (≈ 70.5 µM)	256 (≈ 564 µM)	128 (≈ 282 µM)	512 (≈ 1130 µM)	128 (≈ 282 µM)	
CCn1c(CS(=O)(=O)c2ccc(N)cc2)nc2ccccc21	512 (≈ 1620 µM)	64 (≈ 203 µM)	256 (≈ 812 µM)	64 (≈ 203 µM)	128 (≈ 406 µM)	128 (≈ 406 µM)	128 (≈ 406 µM)	64 (≈ 203 µM)	64 (≈ 203 µM)	32 (≈ 101 µM)	512 (≈ 1620 µM)	64 (≈ 203 µM)	64 (≈ 203 µM)	
CCCCCCCCCCCCCCCCCCn1c(CS(=O)(=O)c2ccc(N)cc2)nc2ccccc21	64 (≈ 119 µM)	512 (≈ 948 µM)	512 (≈ 948 µM)	512 (≈ 948 µM)	256 (≈ 474 µM)	512 (≈ 948 µM)	512 (≈ 948 µM)	512 (≈ 948 µM)	512 (≈ 948 µM)	512 (≈ 948 µM)	64 (≈ 119 µM)	512 (≈ 948 µM)	512 (≈ 948 µM)	
Nc1ccc(S(=O)(=O)Cc2nc3ccccc3n2Cc2ccccc2F)cc1	8 (≈ 20.2 µM)	512 (≈ 1290 µM)	128 (≈ 324 µM)	16 (≈ 40.5 µM)	32 (≈ 80.9 µM)	64 (≈ 162 µM)	16 (≈ 40.5 µM)	4 (≈ 10.1 µM)	64 (≈ 162 µM)	32 (≈ 80.9 µM)	8 (≈ 20.2 µM)	4 (≈ 10.1 µM)	256 (≈ 647 µM)	8
CCCCCCCn1c(CS(=O)(=O)c2ccc(NC(C)=O)cc2)nc2ccccc21	512 (≈ 1200 µM)	512 (≈ 1200 µM)	512 (≈ 1200 µM)	256 (≈ 599 µM)	512 (≈ 1200 µM)	512 (≈ 1200 µM)	512 (≈ 1200 µM)	64 (≈ 150 µM)	8 (≈ 18.7 µM)	256 (≈ 599 µM)	512 (≈ 1200 µM)	128 (≈ 299 µM)	256 (≈ 599 µM)	
CC(=O)Nc1ccc(S(=O)(=O)Cc2nc3ccccc3n2Cc2ccc(Cl)c(Cl)c2)cc1	512 (≈ 1050 µM)	512 (≈ 1050 µM)	64 (≈ 131 µM)	128 (≈ 262 µM)	256 (≈ 524 µM)	512 (≈ 1050 µM)	512 (≈ 1050 µM)	256 (≈ 524 µM)	64 (≈ 131 µM)	16 (≈ 32.8 µM)	32 (≈ 65.5 µM)	512 (≈ 1050 µM)	128 (≈ 262 µM)	
Nc1ccc(S(=O)(=O)Cc2nc3ccccc3n2Cc2ccccc2Cl)cc1	512 (≈ 1240 µM)	16 (≈ 38.8 µM)	16 (≈ 38.8 µM)	16 (≈ 38.8 µM)	64 (≈ 155 µM)	32 (≈ 77.7 µM)	16 (≈ 38.8 µM)	128 (≈ 311 µM)	16 (≈ 38.8 µM)	32 (≈ 77.7 µM)	512 (≈ 1240 µM)	512 (≈ 1240 µM)	256 (≈ 621 µM)	
Nc1ccc(S(=O)(=O)Cc2nc3ccccc3n2Cc2ccc(F)cc2)cc1	512 (≈ 1290 µM)	16 (≈ 40.5 µM)	32 (≈ 80.9 µM)	512 (≈ 1290 µM)	512 (≈ 1290 µM)	512 (≈ 1290 µM)	16 (≈ 40.5 µM)	256 (≈ 647 µM)	16 (≈ 40.5 µM)	256 (≈ 647 µM)	32 (≈ 80.9 µM)	128 (≈ 324 µM)	128 (≈ 324 µM)	
CCCCCCCCCCn1c(CS(=O)(=O)c2ccc(N)cc2)nc2ccccc21	512 (≈ 1200 µM)	512 (≈ 1200 µM)	512 (≈ 1200 µM)	512 (≈ 1200 µM)	512 (≈ 1200 µM)	512 (≈ 1200 µM)	512 (≈ 1200 µM)	512 (≈ 1200 µM)	512 (≈ 1200 µM)	512 (≈ 1200 µM)	512 (≈ 1200 µM)	8 (≈ 18.7 µM)	512 (≈ 1200 µM)	
CC(=O)Nc1ccc(S(=O)(=O)Cc2nc3ccccc3n2Cc2ccccc2F)cc1	512 (≈ 1170 µM)	128 (≈ 293 µM)	256 (≈ 585 µM)	64 (≈ 146 µM)	32 (≈ 73.1 µM)	128 (≈ 293 µM)	64 (≈ 146 µM)	256 (≈ 585 µM)	512 (≈ 1170 µM)	64 (≈ 146 µM)	512 (≈ 1170 µM)	32 (≈ 73.1 µM)	128 (≈ 293 µM)	
CCCCCCn1c(CS(=O)(=O)c2ccc(N)cc2)nc2ccccc21	512 (≈ 1380 µM)	128 (≈ 345 µM)	512 (≈ 1380 µM)	512 (≈ 1380 µM)	512 (≈ 1380 µM)	512 (≈ 1380 µM)	512 (≈ 1380 µM)	512 (≈ 1380 µM)	128 (≈ 345 µM)	512 (≈ 1380 µM)	512 (≈ 1380 µM)	512 (≈ 1380 µM)	256 (≈ 689 µM)	
CCCCCn1c(CS(=O)(=O)c2ccc(N)cc2)nc2ccccc21	512 (≈ 1430 µM)	512 (≈ 1430 µM)	512 (≈ 1430 µM)	512 (≈ 1430 µM)	256 (≈ 716 µM)	512 (≈ 1430 µM)	512 (≈ 1430 µM)	512 (≈ 1430 µM)	512 (≈ 1430 µM)	256 (≈ 716 µM)	128 (≈ 358 µM)	512 (≈ 1430 µM)	512 (≈ 1430 µM)	
Nc1ccc(S(=O)(=O)Cc2nc3ccccc3n2CCCCCn2c3ccccc3c3ccccc32)cc1	16 (≈ 30.6 µM)	512 (≈ 980 µM)	512 (≈ 980 µM)	32 (≈ 61.2 µM)	512 (≈ 980 µM)	128 (≈ 245 µM)	64 (≈ 122 µM)	64 (≈ 122 µM)	512 (≈ 980 µM)	128 (≈ 245 µM)	64 (≈ 122 µM)	512 (≈ 980 µM)	512 (≈ 980 µM)	
CCCn1c(CS(=O)(=O)c2ccc(NC(C)=O)cc2)nc2ccccc21	16 (≈ 43.1 µM)	128 (≈ 345 µM)	64 (≈ 172 µM)	16 (≈ 43.1 µM)	256 (≈ 689 µM)	64 (≈ 172 µM)	32 (≈ 86.1 µM)	128 (≈ 345 µM)	128 (≈ 345 µM)	128 (≈ 345 µM)	16 (≈ 43.1 µM)	64 (≈ 172 µM)	64 (≈ 172 µM)	
CCCCCCn1c(CS(=O)(=O)c2ccc(NC(C)=O)cc2)nc2ccccc21	512 (≈ 1240 µM)	512 (≈ 1240 µM)	512 (≈ 1240 µM)	128 (≈ 310 µM)	256 (≈ 619 µM)	512 (≈ 1240 µM)	512 (≈ 1240 µM)	512 (≈ 1240 µM)	512 (≈ 1240 µM)	512 (≈ 1240 µM)	512 (≈ 1240 µM)	512 (≈ 1240 µM)	256 (≈ 619 µM)	
Nc1ccc(S(=O)(=O)Cc2nc3ccccc3n2Cc2ccc(Cl)cc2)cc1	16 (≈ 38.8 µM)	256 (≈ 621 µM)	256 (≈ 621 µM)	8 (≈ 19.4 µM)	8 (≈ 19.4 µM)	256 (≈ 621 µM)	512 (≈ 1240 µM)	64 (≈ 155 µM)	256 (≈ 621 µM)	128 (≈ 311 µM)	64 (≈ 155 µM)	32 (≈ 77.7 µM)	256 (≈ 621 µM)	
